ChEMBL document CHEMBL4334552, “Discovery of BMS-986260, a Potent, Selective, and Orally Bioavailable TGFβR1 Inhibitor as an Immuno-oncology Agent” (ACS Med Chem Lett, 2020)
The source made the active and inactive calls. The rule behind the calls is not given here.

Assays:
[1] = biological target: T1, PXR (Homo sapiens, UniProt O75469); test: Activation of PXR (unknown origin) relative to control
T1 sequence (O75469 whole entry): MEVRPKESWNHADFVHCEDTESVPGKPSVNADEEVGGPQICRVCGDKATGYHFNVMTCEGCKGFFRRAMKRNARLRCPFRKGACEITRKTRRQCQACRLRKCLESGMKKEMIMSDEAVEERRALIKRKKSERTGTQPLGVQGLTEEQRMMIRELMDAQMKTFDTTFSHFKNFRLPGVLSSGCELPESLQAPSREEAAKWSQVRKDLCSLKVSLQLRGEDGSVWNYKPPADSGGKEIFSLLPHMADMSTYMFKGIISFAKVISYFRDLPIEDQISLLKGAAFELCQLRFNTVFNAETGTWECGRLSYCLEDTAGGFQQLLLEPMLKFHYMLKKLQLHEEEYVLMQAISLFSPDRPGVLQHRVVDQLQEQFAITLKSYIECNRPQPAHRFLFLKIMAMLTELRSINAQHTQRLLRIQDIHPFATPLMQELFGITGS

[2] = Protein binding in mouse serum assessed as unbound fraction; assay type: ADME, cell-free
[3] = Half life in dog hepatocytes; assay type: ADME, cell-based, Canis lupus familiaris, Hepatocyte
[4] = Volume of distribution at steady state in Balb/C mouse at 5 mg/kg, iv; assay type: ADME, organism-based; settings: in vivo, read-out: Vdss
Outline: (§1)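 Male Balb/C mice (n = 3) dosed iv at 5 mg/kg and po at 10 mg/kg. Vehicle was 70% 25 mM acetate buffer pH 4.0, 5% ethanol and 25% PEG 400.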

[5] = Total AUC in Balb/C mouse at 5 mg/kg, iv; assay type: ADME, organism-based; design: dose 5 mg/kg, route intravenous, time AUCmax; settings: in vivo; outline: as §1
[6] = Cardiovascular toxicity in dog at 5 mg/kg, po dosed every 3 days on and 4 days off treatment regime for 1 month; assay type: organism-based, Canis lupus familiaris; settings: in vivo
[7] = Tmax in Beagle dog at 5 mg/kg, po; assay type: ADME, organism-based, Canis lupus familiaris; settings: in vivo
Outline: (§2)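 Male Beagle dogs (n = 2) were pretreated with pentagastrin and dosed iv at 1 mg/kg and po at 5 mg/kg. The oral vehicle was 5% ethanol, 45% PEG400 and 50% 25 mM acetate buffer pH 4.0. The iv vehicle was 5:45:50 EtOH/PEG400/saline at 1 mL/kg.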

[8] = tested on: MC-38; test: Antitumour activity against mouse MC38 cells allografted in C57Bl/6 mouse assessed as reduction in tumour growth at 3.75 mg/kg, po dosed every 3 days on and 4 days off treatment regime and cotreated with anti-PD1 at 10 mg/kg, ip every 4 days for 3 doses measured for ten doubling times after cessation of treatment by digital caliper analysis; assay type: functional, organism-based
Outline: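 MC38 cells (0.1 mL at 1 × 10^7 cells/mL) were implanted subcutaneously in the right flank of C57/BL6 mice. Randomization was at about 100 mm3, typically day 5. Oral dosing ran 3 days on, 4 days off, over 28 days. Anti-PD-1 was given at 10 mg/kg IP every 4 days for three doses, with isotype MOPC-21 IgG1 as control on the same schedule.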

[9] = Total AUC in Sprague Dawley rat at 5 mg/kg, iv; assay type: ADME, organism-based; design: dose 5 mg/kg, route intravenous, time AUCmax; settings: in vivo
Outline: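 Male Sprague–Dawley rats (n = 3) received a PEG400 solution iv at 5 mg/kg and po at 10 mg/kg.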

[10] = Half life in Balb/C mouse at 5 mg/kg, iv; assay type: ADME, organism-based; settings: in vivo
Outline: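 Male Balb/C mice (n = 3) dosed iv at 5 mg/kg in the same PK study as a 10 mg/kg oral arm. Vehicle was 70% 25 mM acetate buffer pH 4.0, 5% ethanol, 25% PEG 400. Half-life was taken from the iv arm.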

[11] = Cmax in Sprague Dawley rat at 10 mg/kg, po; assay type: ADME, organism-based; design: dose 10 mg/kg, route oral; settings: in vivo
Outline: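 Male Sprague–Dawley rats, n = 3, given 5 mg/kg iv or 10 mg/kg po as a PEG400 solution.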

[12] = Metabolic stability of compound in mouse liver microsomes assessed as compound remaining; assay type: ADME, Microsome
[13] = Total AUC in Beagle dog at 5 mg/kg, po; assay type: ADME, organism-based, Canis lupus familiaris; design: dose 5 mg/kg, route oral, time AUCmax; settings: in vivo; outline: as §2
[14] = biological target: T2, Cytochrome P450 1A2 (Homo sapiens, UniProt P05177); test: Induction of recombinant CYP1A2 (unknown origin) up to 24 microM; assay type: ADME; settings: recombinant enzyme
T2 sequence (P05177 whole entry): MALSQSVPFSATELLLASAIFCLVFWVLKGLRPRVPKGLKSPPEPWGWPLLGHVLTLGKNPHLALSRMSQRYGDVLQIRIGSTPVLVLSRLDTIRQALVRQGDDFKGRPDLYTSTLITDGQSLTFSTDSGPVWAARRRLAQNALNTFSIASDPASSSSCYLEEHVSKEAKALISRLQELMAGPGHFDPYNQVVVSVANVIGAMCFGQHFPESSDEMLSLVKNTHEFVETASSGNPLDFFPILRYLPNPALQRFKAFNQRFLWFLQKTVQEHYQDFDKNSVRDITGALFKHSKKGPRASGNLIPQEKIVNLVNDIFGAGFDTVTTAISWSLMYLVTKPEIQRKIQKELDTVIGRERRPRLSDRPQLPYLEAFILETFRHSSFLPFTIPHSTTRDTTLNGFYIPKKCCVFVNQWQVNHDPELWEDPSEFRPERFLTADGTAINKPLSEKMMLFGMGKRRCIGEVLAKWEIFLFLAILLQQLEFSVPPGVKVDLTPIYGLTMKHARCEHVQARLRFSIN

[15] = Half life in mouse hepatocytes; assay type: ADME, cell-based, Hepatocyte
[16] = MRT in Balb/C mouse at 5 mg/kg, iv; assay type: ADME, organism-based; settings: in vivo; outline: as §1
[17] = biological target: Cytochrome P450 2C9 (Homo sapiens, UniProt P11712); test: Induction of recombinant CYP2C9 (unknown origin) up to 24 microM; assay type: ADME; settings: recombinant enzyme
[18] = Total AUC in Balb/C mouse at 10 mg/kg, po; assay type: ADME, organism-based; design: dose 10 mg/kg, route oral, time AUCmax; settings: in vivo; outline: as §1
[19] = tested on: MC-38; test: Antitumour activity against mouse MC38 cells allografted in C57Bl/6 mouse assessed as tumour growth upto 15 mg/kg, po qd for 28 days by digital caliper analysis; assay type: functional, organism-based
Outline: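 C57/BL6 mice bearing subcutaneous right-flank MC38 tumors (0.1 mL of 1 × 10^7 cells/mL) were randomized at about 100 mm3. Monotherapy was given orally once daily for 28 days at up to 15 mg/kg.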

[20] = Half life in Sprague Dawley rat at 5 mg/kg, iv; assay type: ADME, organism-based; settings: in vivo
Outline: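 Male Sprague–Dawley rats (n = 3) dosed iv at 5 mg/kg as a PEG400 solution, alongside a 10 mg/kg oral arm. Half-life was derived from the iv profile.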

[21] = Half life in rat liver microsomes in presence of NADPH; assay type: ADME, Microsome
[22] = Half life in human hepatocytes; assay type: ADME, cell-based, Hepatocyte
[23] = biological target: TGF-beta receptor type-2 (Homo sapiens, UniProt P37173); test: Inhibition of wild type His-tagged TGFBR2 kinase domain (unknown origin) incubated for 1 hr by HTRF analysis
[24] = biological target: Cytochrome P450 2C19 (Homo sapiens, UniProt P33261); test: Induction of recombinant CYP2C19 (unknown origin) up to 24 microM; assay type: ADME; settings: recombinant enzyme
Sequence of Cytochrome P450 2C19 (P33261 whole entry): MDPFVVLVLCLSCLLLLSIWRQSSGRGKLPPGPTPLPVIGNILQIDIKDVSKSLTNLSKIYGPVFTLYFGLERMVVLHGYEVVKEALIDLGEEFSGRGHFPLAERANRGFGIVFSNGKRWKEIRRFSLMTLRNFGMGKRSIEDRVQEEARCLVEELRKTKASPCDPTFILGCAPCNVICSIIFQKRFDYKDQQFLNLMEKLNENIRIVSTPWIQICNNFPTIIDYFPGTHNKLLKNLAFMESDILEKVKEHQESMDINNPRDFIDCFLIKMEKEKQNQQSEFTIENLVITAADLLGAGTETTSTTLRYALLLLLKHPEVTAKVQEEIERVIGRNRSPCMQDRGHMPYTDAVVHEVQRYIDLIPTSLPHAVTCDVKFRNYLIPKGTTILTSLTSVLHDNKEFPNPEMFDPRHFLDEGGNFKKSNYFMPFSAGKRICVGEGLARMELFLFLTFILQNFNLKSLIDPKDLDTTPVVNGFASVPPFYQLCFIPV

Sequence of TGF-beta receptor type-2 (P37173 whole entry, the tested form may be a part): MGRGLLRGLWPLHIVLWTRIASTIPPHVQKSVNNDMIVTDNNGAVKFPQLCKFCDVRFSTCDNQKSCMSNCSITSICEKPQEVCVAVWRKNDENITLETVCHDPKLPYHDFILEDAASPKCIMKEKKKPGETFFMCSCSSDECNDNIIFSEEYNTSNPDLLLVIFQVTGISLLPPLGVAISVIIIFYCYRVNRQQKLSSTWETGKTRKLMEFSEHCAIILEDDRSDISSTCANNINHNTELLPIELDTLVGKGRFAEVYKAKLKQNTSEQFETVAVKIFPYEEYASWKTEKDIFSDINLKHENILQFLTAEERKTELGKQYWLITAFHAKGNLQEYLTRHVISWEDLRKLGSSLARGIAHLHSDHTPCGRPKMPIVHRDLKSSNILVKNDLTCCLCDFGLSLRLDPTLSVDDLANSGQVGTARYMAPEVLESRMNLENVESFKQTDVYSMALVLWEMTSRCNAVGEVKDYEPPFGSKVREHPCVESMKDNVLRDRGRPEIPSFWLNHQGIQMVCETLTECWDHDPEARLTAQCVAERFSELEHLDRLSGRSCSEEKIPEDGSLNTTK
Sequence of Cytochrome P450 2C9 (P11712 whole entry): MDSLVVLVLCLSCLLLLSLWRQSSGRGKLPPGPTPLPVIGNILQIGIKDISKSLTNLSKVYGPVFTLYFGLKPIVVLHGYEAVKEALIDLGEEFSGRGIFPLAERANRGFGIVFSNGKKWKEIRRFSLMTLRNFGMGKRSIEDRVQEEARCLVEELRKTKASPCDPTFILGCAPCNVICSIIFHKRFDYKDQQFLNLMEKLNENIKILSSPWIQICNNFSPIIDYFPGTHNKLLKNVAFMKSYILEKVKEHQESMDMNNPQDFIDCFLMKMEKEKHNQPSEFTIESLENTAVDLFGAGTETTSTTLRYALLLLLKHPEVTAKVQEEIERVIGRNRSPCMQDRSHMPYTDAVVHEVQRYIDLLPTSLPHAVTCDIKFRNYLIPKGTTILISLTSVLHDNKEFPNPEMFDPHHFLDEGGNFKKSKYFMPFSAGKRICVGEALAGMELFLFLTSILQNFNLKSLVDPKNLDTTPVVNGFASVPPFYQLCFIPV

`N#Cc1cnc2ccc(-c3c(-c4ccc(F)c(Cl)c4)ncn3CCO)nn12` showed an Emax [1] of 44%, a fraction unbound [2] of 0.12 and a half-life [3] of 1.03 h. For the same compound, the Vd [4] was 4.5 L/kg, the AUC [5] was 26.3 µM·h and the Activity [6] was “Non-Toxic”. The Tmax [7] was 0.67 h, the inhibition [8] was “Active” and the AUC [9] was 39.6 µM·h. For the same compound, the half-life [10] was 9.1 h, the Cmax [11] was 12.7 µM and the Stability [12] was 81%. The AUC [13] was 35 µM·h, the Activity [14] was “Not Active” and the half-life [15] was 1.27 h. For the same compound, the MRT [16] was 9 h, the Activity [17] was “Not Active” and the AUC [18] was 80.5 µM·h. The inhibition [19] was “inactive”, the half-life [20] was 5.7 h and the half-life [21] was 0.833 h. For the same compound, the half-life [22] was 0.9 h, the IC50 [23] was greater than 15 µM and the Activity [24] was “Not Active”.
